The test system of data set [1] is endogenously expressed insect nAChRs. Description: Whole-cell voltage clamp electrophysiology on isolated neurons. The format is cell-based, Spodoptera frugiperda. The following applies: for relative agonist efficacy: relative to the amplitude elicited by 1 mM of acetylcholine, holding potential −70 mV.
The next data set relates to Bemisia tabaci. Description: Whitefly adult leaf-dip bioassay. The format is in vivo. The following applies: for mortality at 16 µg/mL: Bemisia tabaci. Put shortly:
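Adult B. tabaci, including neonicotinoid-resistant biotype B (Unai, Brazil, 2009). Cotton leaf discs (3.5 cm) were dipped 5 s in solutions made up in 0.02% Triton X-100, with diluent alone for controls. Discs were air-dried and laid on 12 g L−1 agar under ventilated lids. Three replicates per concentration, 20–30 females each, held at 22–24 °C; adult mortality scored after 72 h.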

For a further data set, the system named is B. tabaci CYP6CM1. Description: Metabolism of insecticides by recombinant CYP6CM1 microsomes. The format is in vitro ADME, Bemisia tabaci. To be noted: 20 µM insecticide; 4 h at 30 °C; NADPH-regenerating system; UPLC-MS. An outline of the steps:
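B. tabaci CYP6CM1 and Drosophila NADPH CPR were baculovirus-expressed in Sf9 cells and run as microsomes (0.2 mg mL−1 total protein) in 0.1 M K-phosphate. Regenerating system: 1.3 mM NADP+, 3.3 mM glucose-6-phosphate, 3.3 mM MgCl2, 0.4 U mL−1 G6PDH. Insecticide 20 µM, 30 °C, 4 h, triplicates, no-NADPH control. Quenched with acetonitrile (50% final), centrifuged, parent loss measured by UPLC–MS/MS in positive ion mode.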

Data set [2] concerns lettuce aphids (Nasonovia ribisnigri). Description: Field trials against lettuce aphids. The following applies: seven lettuce field trials, foliar spray, rate g ha^−1: flupyradifurone 125, pymetrozine 200, thiacloprid 96, spirotetramat 75; for Efficacy (%) 6–10 DAA: 6–10 days after application; for Efficacy (%) 13–15 DAA: 13–15 days after application. The class given is in vivo. An outline of the steps: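 Seven lettuce field trials in the EU maritime zone, each including commercial formulated standard insecticides for comparison. Treatments were replicated 3–4 times per trial, with aphid infestations above economic threshold levels. Efficacy was assessed at various intervals after spraying by scoring surviving aphids.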

In data set [3] the test system is rat. The data set can be described thus: Acute dermal toxicity. The format is in vivo. To be noted: technical flupyradifurone.
Data set [4] relates to rat. The data set can be described thus: Acute inhalation toxicity. The format is in vivo. To be noted: technical flupyradifurone.
A short description of another data set: Skin irritation. To be noted: technical flupyradifurone.
The next data set can be described thus: Eye irritation. To be noted: technical flupyradifurone.
The nature of a further data set: Mutagenicity. The following applies: technical flupyradifurone.
A further data set in a line: Carcinogenicity. The following applies: technical flupyradifurone.
Data set [5] is described as follows: Reproductive and developmental toxicity. The following applies: technical flupyradifurone.
Another data set can be described thus: Fish acute toxicity. The following applies: rainbow trout, in vivo.
Data set [6] in a line: Aquatic invertebrate acute toxicity. To be noted: Daphnia, in vivo.
The next data set is described as follows: Aquatic plant toxicity. To be noted: algae, in vivo.
For a further data set, the system named is Earthworm (Eisenia). Description: Earthworm 14 day toxicity. The class given is in vivo.
Data set [7] deals with Honey bee. The data set can be described thus: Honey bee acute contact toxicity. The class given is in vivo. To be noted: technical flupyradifurone.
Data set [8] concerns Honey bee. The data set can be described thus: Honey bee acute oral toxicity. The format is in vivo. To be noted: technical flupyradifurone.
In data set [9] the test system is Honey bee. Description: Honey bee foliage residue test. The class given is in vivo. The following applies: at 205 g ha^−1.
In data set [10] the test system is Honey bee. Description: Honey bee long-term field studies in oilseed rape. The format is in vivo. To be noted: 205 g AI ha^−1 in oilseed rape, full bloom and bees actively foraging.
A further data set has as its system Bumblebee. The data set can be described thus: Bumblebee acute contact toxicity. The format is in vivo. To be noted: technical flupyradifurone.
Another data set relates to Myzus persicae. Description: Speed of action: suppression of aphid honeydew excretion on oilseed rape. The class given is in vivo. To be noted: SL200, 75 g AI ha^−1 foliar on oilseed rape. An outline of the steps: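 Susceptible M. persicae (strain NS): 100 aphids per plant on the abaxial leaf side of […] oilseed rape (six leaves). Sprayed 50 cm above the canopy with a track sprayer at 75 g AI ha−1 SL200 in 300 L ha−1 water; water controls; two replicates; 22 °C, 60–70% RH. Filter papers under the leaves were changed every 30 min up to 240 min and stained with ninhydrin; honeydew spot area was expressed as suppression relative to preapplication.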

For data set [11], the system named is tomato plants (Solanum lycopersicum L.). Description: Plant uptake and translocation by phosphor imaging. The following applies: [14C]-labelled, SL200; tomato plants harvested 1 day after soil drench. An outline of the steps: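 Test compound was [pyridinylmethyl-14C]-labelled in SL200 and drenched at 24 mg AI plant−1 onto 21-day-old tomato in 5 L pots of sandy loam at 80–90% water-holding capacity. Plants were kept at 21/16 °C day/night with 14 h light and 60–70% RH. Shoots were cut at the soil surface, pressed, dried 24 h at 50 °C and exposed 6 days to phosphor imaging plates.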

Like-named read-outs stand apart in the source and are kept apart here.

Broadly, the LC50 is the concentration that kills 50% of the test population. One may read the EC50 as the concentration at which the effect is half-maximal. A higher EC50 goes with weaker potency. As a reminder, the mortality is the share of the test organisms that died.

As to `O=[N+]([O-])NC1=NCCN1Cc1ccc(Cl)nc1` [Imidacloprid, imidacloprid, reference compound], in data set [1], the relative agonist efficacy is recorded as 0.15. In the data set on Bemisia tabaci (B. tabaci B-type strain (Unai, Brazil), concentrations of 1000 mg L^−1), the “response of adult females” value is given as “do not respond at all”. Besides, in the data set on B. tabaci CYP6CM1, the “degradation of parent compound by CYP6CM1 microsomes” value (from here on “degradation of parent compound”) was 23 ± 1%.
For `N#C/N=C1\SCCN1Cc1ccc(Cl)nc1` [Thiacloprid, thiacloprid], in [2], the “Efficacy (%) 6–10 DAA” value amounted to 88% and the “Efficacy (%) 13–15 DAA” value was 72%.
On to `CCOC(=O)OC1=C(c2cc(C)ccc2C)C(=O)N[C@]12CC[C@@H](OC)CC2` [Spirotetramat, spirotetramat], for which, in data set [2], the “Efficacy (%) 6–10 DAA” value is on record as 90% and the “Efficacy (%) 13–15 DAA” value amounted to 98%. Besides, the “degradation of parent compound” value in the data set with B. tabaci CYP6CM1 is reported as “not depleted at all”.
`O=C1C=C(N(Cc2ccc(Cl)nc2)CC(F)F)CO1` [Flupyradifurone, 4-{[(6-Chloropyridine-3-yl)methyl] (2,2-difluoroethyl)amino}furan-2 (5H)-one]: the “type of action on nAChRs” value in data set [1] (isolated S. frugiperda neurons) is “partial agonist”. Besides, the relative agonist efficacy in data set [1] was 0.56. The “Acute dermal toxicity, rat LD50” value in the data set with rat [3] is >2000 mg kg^−1 body weight. Further, the “Acute inhalation toxicity, rat LC50” value in the data set with rat [4] is on record as >4671 mg m^−3. Further, the Skin irritation entry in “Skin irritation” is on record as “Non-irritant”. Besides, the Eye irritation entry in the data set “Eye irritation” is listed as “Non-irritant”. Moreover, the Mutagenicity entry in the data set “Mutagenicity” is listed as “Not a mutagen”. For the same compound, the Carcinogenicity entry in the data set “Carcinogenicity” is reported as “Not a carcinogen”. Further, the “Reproductive and developmental toxicity” value in data set [5] is listed as “No concern”. In addition, the LC50 in the data set “Fish acute toxicity” is > 74.2 µg/mL. Also, the figures for the EC50 (in data set [6]; in “Aquatic plant toxicity”) were > 77.6 µg/mL and > 80 µg/mL, respectively. The “Earthworm (Eisenia) 14 day LC50” value with Earthworm (Eisenia) was 193 mg kg^−1 dry weight soil. Further, in the data set on Honey bee [7], the “Honey bee acute contact LD50” value was >100 µg bee^−1. Besides, in the data set with Honey bee [8], the “Honey bee acute oral LD50” value worked out at 1200 ng bee^−1. Besides, the “Honey bee foliage residue” value with Honey bee [9] is listed as “No effects at 205 g ha^−1”. Besides, the “Honey bee long-term field studies” value in the data set on Honey bee [10] was “No adverse effects”. For the same compound, in the data set with Bumblebee, the “Bumblebee acute contact LD50” value is on record as >100 µg bee^−1. For the same compound, the mortality at 16 µg/mL in the data set on Bemisia tabaci (read-out: adult mortality) came out at 50%; with Bemisia tabaci (read-out: nymph mortality), 100%. Further, in the data set with Myzus persicae (aphids on abaxial leaf side), the “time to feeding (honeydew excretion) stop after spray application” value is given as ≤ 2 h. For the same compound, the “aphid mortality two days after application” value in the data set on Myzus persicae (data not shown) is recorded as “all aphids were dead”. In addition, the “Efficacy (%) 6–10 DAA” value in [2] turned out to be 96%. In addition, the “Efficacy (%) 13–15 DAA” value in [2] worked out at 83%. Also, the “degradation of parent compound” value in the data set on B. tabaci CYP6CM1 is on record as “not depleted at all”. In data set [11], the “root uptake and distribution after drench application” value is reported as “fast root uptake”.
Regarding `CC(c1ccc(C(F)(F)F)nc1)S(C)(=O)=NC#N` (centres unmarked) [sulfoxaflor], the “degradation of parent compound” value in the data set with B. tabaci CYP6CM1 is on record as “not depleted at all”.
As for `CC1=NNC(=O)N(/N=C/c2cccnc2)C1` [Pymetrozine, pymetrozine], in [2], the “Efficacy (%) 6–10 DAA” value amounted to 79% and the “Efficacy (%) 13–15 DAA” value amounted to 57%. Also, the “degradation of parent compound” value in the data set with B. tabaci CYP6CM1 was determined as 70 ± 6%.

The values above are taken from paper PMC4657471 (Pest Management Science, 2014).
